# Data as given in ChEMBL document CHEMBL3400028, “Evaluation of Aconitum diterpenoid alkaloids as antiproliferative agents” (2015).
# Legend:
# Assay type in all cases: functional
# [1] = tested on: A549; assay: Antiproliferative activity against human A549 cells by sulforhodamine B assay
# Summary of the method: (§1)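 Cells in RPMI 1640 (25 mM HEPES, 2 mM L-glutamine, 10% heat-inactivated FBS, antibiotics) at 37 °C, 5% CO2. Seeded at 3–5 × 10³/well with graded concentrations, paclitaxel as assay control, for 72 h. TCA-fixed, stained with 0.04% SRB, dye dissolved in 10 mM Tris, A515 read. GI50 is the concentration halving absorbance versus untreated cells; three or more experiments.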
# [2] = tested on: DU-145; assay: Antiproliferative activity against human DU145 cells by sulforhodamine B assay; summary of the method: as §1
# [3] = tested on: KB; assay: Antiproliferative activity against human KB cells by sulforhodamine B assay; summary of the method: as §1
# [4] = Antiproliferative activity against multidrug-resistant P-gp expressing human KBVIN cells by sulforhodamine B assay
# Summary of the method: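 Vincristine-resistant KB subline kept in 100 nM vincristine, then grown 7–10 days without it before testing. RPMI 1640 with 10% FBS, 37 °C, 5% CO2. 3–5 × 10³ cells/well exposed 72 h to a concentration series, paclitaxel as assay control. SRB staining after TCA fixation, A515 read. GI50 is the 50% absorbance reduction versus untreated cells; three or more experiments.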
# [5] = Selectivity ratio of GI50 for human KB cells to GI50 for multidrug-resistant P-gp expressing human KBVIN cells
# Summary of the method: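 Ratio of GI50 in parental KB to GI50 in P-gp-overexpressing KB-VIN. […] KB-VIN cells were grown 7–10 days without vincristine before the assay.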
SMILES,GI50 [1],GI50 [2],GI50 [3],GI50 [4],RatioGI50 [5]
CCN1C[C@]2(COC)CC[C@H](O)[C@]34C1[C@@](O)([C@@H](OC)[C@H]23)[C@@]1(O)C[C@H](OC)[C@H]2C[C@@H]4[C@@H]1[C@H]2OC(C)=O,> 20 µM,> 20 µM,> 20 µM,> 20 µM,>20
C=C1[C@@H](OC(C)=O)[C@]23C[C@@H]1[C@@H](O)C[C@H]2[C@@]12C4C3C[C@@H]1[C@@]1(C)CC[C@H]2OC1N4CC [DEHYDROLUCIDUSCULINE],> 20 µM,> 20 µM,> 20 µM,> 20 µM,>20
C=C1[C@H]2C[C@@]3([C@@H]1OC(C)=O)[C@@H](C[C@@H]2OC(C)=O)[C@@]12C4[C@@H]3C[C@@H]1[C@@](C)(CC[C@@H]2O)CN4CC,> 20 µM,> 20 µM,> 20 µM,> 20 µM,>20
C=C1[C@H]2C[C@@H]3C4N5C[C@]6(C)CCC[C@@]47[C@@H]6[C@@]5(OC(=O)c4ccc(OC)cc4)C[C@]3([C@@H]1OC(=O)c1ccc(OC)cc1)[C@H]7[C@H]2O,> 20 µM,> 20 µM,> 20 µM,> 20 µM,>20
C=C1[C@H]2C[C@@H]3C4N5C[C@]6(C)CCC[C@@]47[C@@H]6[C@@H]5C[C@]3([C@@H]1OC(=O)c1ccc([N+](=O)[O-])cc1)[C@H]7[C@H]2OC(=O)c1ccc([N+](=O)[O-])cc1,6.9 µM,1 µM,5.3 µM,5.5 µM,0.96
CCN1C[C@]2(COC)[C@H](O)C[C@H](O)[C@]34C1[C@@](O)([C@@H](OC)[C@H]23)[C@@]1(O)C[C@H](OC)[C@H]2C[C@@H]4[C@@H]1[C@H]2O,> 20 µM,> 20 µM,> 20 µM,> 20 µM,>20
C=C1[C@H]2C[C@@H]3C4N5C[C@]6(C)CCC[C@@]47[C@@H]6[C@@]5(OC(=O)c4ccc([N+](=O)[O-])cc4)C[C@]3([C@@H]1O)[C@H]7[C@H]2O,> 20 µM,> 20 µM,> 20 µM,> 20 µM,>20
C=C1[C@H]2C[C@@H]3C4N5C[C@]6(C)CCC[C@@]47[C@@H]6[C@@H]5C[C@]3([C@@H]1OC(C)=O)[C@H]7[C@H]2O,> 20 µM,> 20 µM,> 20 µM,> 20 µM,>20
COC[C@@]12CC[C@H](OC)[C@]34C(C([C@H](OC)[C@H]13)[C@]1(OC(C)=O)[C@H]3[C@@H](OC(=O)c5ccccc5)[C@](O)(C[C@H]34)[C@@H](OC)[C@@H]1O)N(C)C2 [HYPACONITINE],> 20 µM,> 20 µM,> 20 µM,> 20 µM,>20
C=C1[C@H]2C[C@@H]3C4N5C[C@]6(C)CCC[C@@]47[C@@H]6[C@@]5(O)C[C@]3([C@@H]1OC(=O)c1cccnc1)[C@H]7[C@H]2OC(=O)c1cccnc1,> 20 µM,> 20 µM,> 20 µM,> 20 µM,>20
CCN1C[C@]2(COC)CC[C@H](OC(=O)c3ccc([N+](=O)[O-])cc3)[C@]34C1[C@@](O)([C@@H](OC)[C@H]23)[C@@]1(O)C[C@H](OC)[C@H]2C[C@@H]4[C@@H]1[C@H]2OC(=O)c1ccc([N+](=O)[O-])cc1,> 20 µM,> 20 µM,> 20 µM,> 20 µM,>20
C=C1[C@H]2C[C@@H]3C4N5C[C@]6(C)CCC[C@@]47[C@@H]6[C@@]5(O)C[C@]3([C@@H]1OC(=O)CC)[C@H]7[C@H]2O,> 20 µM,> 20 µM,> 20 µM,> 20 µM,>20
C=C1[C@H]2C[C@@]3([C@@H]1OC(=O)c1ccccc1)[C@@H](C[C@@H]2OC(=O)c1ccccc1)[C@@]12C4[C@@H]3C[C@@H]1[C@@](C)(CC[C@@H]2O)CN4CC,> 20 µM,> 20 µM,> 20 µM,> 20 µM,>20
CO[C@H]1[C@@H]2C[C@@H]3[C@H]1[C@](O)(C[C@@H]2OC)[C@@]1(O)C2N=C[C@]4(COC(=O)c5ccccc5N)CC[C@H](OC)[C@@]23[C@@H]4[C@@H]1OC,> 20 µM,> 20 µM,> 20 µM,> 20 µM,>20
C=C1[C@H]2C[C@@H]3C4N5C[C@]6(C)CCC[C@@]47[C@@H]6[C@@]5(O)C[C@]3([C@@H]1OC(=O)c1cccnc1)[C@H]7[C@H]2O,> 20 µM,> 20 µM,> 20 µM,> 20 µM,>20
CO[C@H]1[C@@H]2C[C@@H]3[C@H]1[C@](O)(C[C@@H]2OC)[C@@]1(O)C2NC(=O)[C@]4(COC(=O)c5ccccc5N)CC[C@H](OC)[C@@]23[C@@H]4[C@@H]1OC,> 20 µM,> 20 µM,> 20 µM,> 20 µM,>20
CCN1C[C@@]2(COC)[C@H]3[C@@H](OC)[C@H]4C1[C@]3([C@@H](OC)C[C@H]2OC(C)=O)[C@@H]1C[C@@]2(O)[C@H](OC(=O)c3ccc(OC)cc3)[C@@H]1[C@]4(OC(C)=O)[C@@H](OC(C)=O)[C@@H]2OC,> 20 µM,> 20 µM,> 20 µM,> 20 µM,>20
C=C1[C@H]2C[C@@H]3C4N5C[C@]6(C)CCC[C@@]47[C@@H]6[C@@]5(O)C[C@]3([C@@H]1O)[C@H]7[C@H]2OC(=O)c1cccc(C(F)(F)F)c1,6.8 µM,7.7 µM,8.9 µM,6.2 µM,1.5
C=C1[C@H]2C[C@@H]3C4N(C(=O)/C=C/c5ccccc5)C[C@]5(C)CCC[C@@]46[C@@H]5C(=O)C[C@]3([C@@H]1O)[C@H]6[C@H]2O (stereo not given in full),> 20 µM,> 20 µM,> 20 µM,> 20 µM,>20
CCN1C(=O)[C@]2(C)CC[C@H](OC)[C@@]34[C@@H]5C[C@H]6[C@H](OC)[C@@H]5[C@@]5(C[C@@H]6OC)OCO[C@@]5([C@@H](O)[C@@H]32)[C@@H]14,> 20 µM,> 20 µM,> 20 µM,> 20 µM,>20
C=C1[C@H]2C[C@@H]3C4N5C[C@]6(C)CCC[C@@]47[C@@H]6[C@@H]5C[C@]3([C@@H]1O)[C@H]7[C@H]2OC(=O)c1ccc([N+](=O)[O-])cc1,10 µM,10 µM,10 µM,10 µM,10
C=C1[C@H]2C[C@@H]3C4N5C[C@]6(C)CCC[C@@]47[C@@H]6[C@@]5(O)C[C@]3([C@@H]1O)[C@H]7[C@H]2OC(=O)c1cccnc1,> 20 µM,> 20 µM,> 20 µM,> 20 µM,>20
C=C1[C@H]2C[C@@H]3C4N5C[C@]6(C)CCC[C@@]47[C@@H]6[C@@H]5C[C@]3([C@@H]1OC(=O)c1ccc(F)cc1)[C@H]7[C@H]2O,> 20 µM,> 20 µM,> 20 µM,> 20 µM,>20
C=C1[C@H]2C[C@@H]3C4N5C[C@]6(C)CCC[C@@]47[C@@H]6[C@@H]5C[C@]3([C@@H]1OC(C)=O)[C@H]7[C@H]2OC(C)=O,> 20 µM,> 20 µM,> 20 µM,> 20 µM,>20
